For one assay, the species on record is Cavia porcellus. The assay can be described thus: Selectivity factor between CCK-B and CCK-A receptors.
Assay [1] addresses T1, Cholecystokinin receptor type A (Rattus norvegicus, UniProt P30551).
T1 sequence (P30551 whole entry): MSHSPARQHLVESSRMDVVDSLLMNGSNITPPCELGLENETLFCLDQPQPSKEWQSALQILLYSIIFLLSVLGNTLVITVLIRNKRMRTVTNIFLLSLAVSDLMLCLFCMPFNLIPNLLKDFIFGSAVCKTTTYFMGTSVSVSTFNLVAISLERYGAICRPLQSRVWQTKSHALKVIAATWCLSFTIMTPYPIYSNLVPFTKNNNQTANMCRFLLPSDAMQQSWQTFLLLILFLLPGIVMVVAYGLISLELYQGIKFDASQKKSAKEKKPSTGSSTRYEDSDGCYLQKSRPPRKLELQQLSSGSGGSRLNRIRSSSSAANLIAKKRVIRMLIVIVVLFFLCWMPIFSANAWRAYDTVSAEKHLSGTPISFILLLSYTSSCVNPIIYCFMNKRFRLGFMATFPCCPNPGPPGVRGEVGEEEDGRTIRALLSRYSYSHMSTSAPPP
Nature of the assay: In vitro inhibition of binding of [3H]pCCK-8 against Cholecystokinin type A receptor of rat pancreatic membranes. It counts as cell membranes, Membrane. In outline: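 Radioligand displacement of [3H]CCK-8S from membranes: rat pancreas for the CCK-A receptor and guinea-pig cerebral cortex for the CCK-B receptor, using slightly modified published methods. Values are means of n experiments.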

The target of assay [2] is T1, Cholecystokinin receptor type A. The assay can be described thus: Inhibition by displacing [3H]CCK-8S against Cholecystokinin type A receptor of rat pancreatic membranes.
For assay [3], the system named is Mus musculus. The assay can be described thus: Anxiolytic effect in the mouse black / white box model, when administered intravenously. To be noted: iv. It counts as functional. Put shortly:
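Naive mice were placed in an activity box with a brightly illuminated section, and the time they spent there was recorded. The effect was assessed over a dose series and reported as an ED50.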

Assay [4] is filed under the species Rattus norvegicus. Nature of the assay: pKB determined against pentagastrin-induced acid secretion in isolated rat gastric mucosa. It is filed as functional. Put shortly: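 Isolated rat gastric mucosa used as a gastrin-receptor preparation; acid secretion stimulated with pentagastrin and antagonism expressed as pKB.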
Assay [5] deals with Rattus norvegicus. The assay can be described thus: Anxiolytic effect in the rat social interaction test, when administered orally (po). It counts as functional.
In assay [6] the test system is Mus musculus. Nature of the assay: Anxiolytic effect in the mouse black / white box model, when administered orally (po). It counts as functional. Put shortly:
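Naive mice placed in an activity box with a brightly illuminated section. The read-out was the time the mice remained in the lit section. Dose-related effects were assessed, and an ED50 value was derived.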

In assay [7] the test system is Rattus norvegicus. Nature of the assay: Anxiolytic effect in the rat social interaction test against FG 7142, when administered intraperitoneally. It counts as functional. To be noted: ip.
Assay [8] concerns the target T2, Cholecystokinin receptor type A (Cavia porcellus) (UniProt Q63931).
T2 sequence (whole entry): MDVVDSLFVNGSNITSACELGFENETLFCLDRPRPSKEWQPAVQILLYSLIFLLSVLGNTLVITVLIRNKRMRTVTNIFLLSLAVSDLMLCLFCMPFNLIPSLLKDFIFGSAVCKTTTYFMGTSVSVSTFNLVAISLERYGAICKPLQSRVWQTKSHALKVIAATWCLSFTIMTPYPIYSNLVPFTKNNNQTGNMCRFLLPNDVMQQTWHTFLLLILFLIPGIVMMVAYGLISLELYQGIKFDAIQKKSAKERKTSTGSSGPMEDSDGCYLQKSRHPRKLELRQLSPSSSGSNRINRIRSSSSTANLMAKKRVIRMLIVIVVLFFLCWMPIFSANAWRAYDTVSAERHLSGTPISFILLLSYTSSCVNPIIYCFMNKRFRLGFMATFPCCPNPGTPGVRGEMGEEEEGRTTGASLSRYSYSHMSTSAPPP

The target of assay [9] is T2, Cholecystokinin receptor type A (Cavia porcellus). To be noted: Gall bladder.
Assay [10] deals with T3, Gastrin/cholecystokinin type B receptor (Homo sapiens) (UniProt P32239).
T3 sequence (whole entry): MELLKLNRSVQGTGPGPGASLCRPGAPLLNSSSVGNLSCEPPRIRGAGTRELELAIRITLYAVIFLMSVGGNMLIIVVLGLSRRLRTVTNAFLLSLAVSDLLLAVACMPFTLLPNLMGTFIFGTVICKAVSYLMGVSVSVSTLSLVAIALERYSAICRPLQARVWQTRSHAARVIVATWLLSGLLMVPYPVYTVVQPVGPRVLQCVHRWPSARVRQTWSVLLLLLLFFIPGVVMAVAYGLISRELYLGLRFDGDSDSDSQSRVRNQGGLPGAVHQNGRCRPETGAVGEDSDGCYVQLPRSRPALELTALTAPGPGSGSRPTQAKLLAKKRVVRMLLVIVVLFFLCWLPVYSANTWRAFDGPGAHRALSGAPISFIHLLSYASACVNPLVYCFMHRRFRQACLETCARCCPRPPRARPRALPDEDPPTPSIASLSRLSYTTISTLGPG
To be noted: Cavia porcellus.

Usually Ki stands for the dissociation constant of the complex between target and ligand, obtained from inhibition or displacement. The low end stands for a stronger hold on the target, the high end for a looser hold on the target. Turning to `O=C(Nc1ccc(O)cc1)NC1C(=O)N(CC23C[C@H]4C[C@@H](C2)C[C@@H](C3)C4)c2ccccc2N(c2ccccc2)C1=O` (single isomer, unassigned; (+)), the Ratio in the assay listed under Cavia porcellus is 30900. The same molecule gave a Ki in assay [1] of 20.4 µM.

Usually ED50 stands for the dose at which the effect has come halfway, by size or by number of responders. High values mean weaker potency, low ones greater potency. For orientation: pKB means −log10 of the KB, conventionally taken in molar units. On to `O=C(Nc1ccccc1)NC1C(=O)N(CC23C[C@H]4C[C@@H](C2)C[C@@H](C3)C4)c2ccccc2N(c2ccccc2)C1=O` (single isomer, unassigned; (+)) [listing 1 of 2 here], for which the values for the Ki in assay [2] and in assay [1] were 1.48 µM and 1.62 µM, respectively. In addition, the ED50 with Mus musculus [3] came out at 0.03 µg/kg; in the assay on Rattus norvegicus [5] it was 1.6 µg/kg; in the assay on Mus musculus [6] it was 0.05 µg/kg; with Rattus norvegicus [7], 10 µg/kg. The molecule also showed a pKB in the assay filed under Rattus norvegicus [4] of 7.4.

Consider `O=C(Nc1cccc(O)c1)NC1C(=O)N(CC23C[C@H]4C[C@@H](C2)C[C@@H](C3)C4)c2ccccc2N(c2ccccc2)C1=O` (single isomer, unassigned; (+)), for which, in the assay filed under Cavia porcellus, the Ratio came out at 550. The molecule further gave a Ki in [1] of 1.58 µM.

For the molecule `Nc1cccc(NC(=O)NC2C(=O)N(CC34C[C@H]5C[C@@H](C3)C[C@@H](C4)C5)c3ccccc3N(c3ccccc3)C2=O)c1` (single isomer, unassigned; (+)), the Ratio in the assay listed under Cavia porcellus stood at 13800. This molecule also gave a Ki in [1] of 4.07 µM.

As to `O=C(Nc1cccc(C(=O)OCCN2CCOCC2)c1)NC1C(=O)N(CC23C[C@H]4C[C@@H](C2)C[C@@H](C3)C4)c2ccccc2N(c2ccccc2)C1=O` (single isomer, unassigned; (+)), the Ratio in the assay listed under Cavia porcellus stood at 603. Moreover, the inhibition constant (Ki) in assay [1] was 0.339 µM.

For the molecule `O=C(Nc1cccc(CO)c1)NC1C(=O)N(CC23C[C@H]4C[C@@H](C2)C[C@@H](C3)C4)c2ccccc2N(c2ccccc2)C1=O` (single isomer, unassigned; (+)), the Ratio in the assay filed under Cavia porcellus was 12000. Further, in [1], the Ki was 2.14 µM.

For `CCOC(=O)CCCOc1ccc(NC(=O)NC2C(=O)N(CC34C[C@H]5C[C@@H](C3)C[C@@H](C4)C5)c3ccccc3N(c3ccccc3)C2=O)cc1` (single isomer, unassigned; (+)), the Ratio in the assay listed under Cavia porcellus is greater than 1900. The Ki in [1] was greater than 10 µM.

Regarding `O=C(Nc1ccccc1)NC1C(=O)N(CC23C[C@H]4C[C@@H](C2)C[C@@H](C3)C4)c2ccccc2N(c2ccccc2)C1=O` (single isomer, unassigned; (+)) [listing 2 of 2 here], the pKB in [8] is 5.9; in assay [9] it was 5.8; in assay [10], 8.9.

As to `Cc1cccc(NC(=O)N[C@@H]2N=C(c3ccccc3)c3ccccc3N(C)C2=O)c1` [L-365260], affinity in assay [2] was put at a Ki of 0.000148 µM.

The values above are taken from ChEMBL document CHEMBL1133671, “Synthesis and SAR of new 5-phenyl-3-ureido-1,5-benzodiazepines as cholecystokinin-B receptor antagonists” (J Med Chem, 2000).
